Source: PubChem BioAssay
Compounds with a hit are over-represented: about 2.3% of the library has one in this group of screens.
SUMO1-SIM PPI: SUMO1-SIM interaction modulation. SUMO1 binding to a labelled peptide, TR-FRET, 1 h. inhibition, % at 20 µM. 360,000 tested, 0.33% active. P63165; in the data active means inhibition above about 37%
SKN-1 inh: inhibitors of C. elegans SKN-1. C. elegans VP596 Pgst-4::GFP/RFP ratio, acrylamide-induced, 24 h. inhibition, % at 21.8 µM. 360,000 tested, 0.49% active. AID 624304;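 active means interference check ratio from 0.5 to 1.5 plus GFP to RFP signal ratio inhibition reaching or exceeding a fixed threshold, cut at about 30% in these data, passing the limit was not always enough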
MT1-MMP act inh: blocks activation of human MT1-MMP; P50281; HT1080 RFP-PRO-GFP cells, GFP/RFP ratio fluorescence, overnight; percent of plate control window, DMSO zero; GFP/RFP ratio change, % at 20 µM; 360,000 tested, 0.061% active; AID 651647;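 active means GFP/RFP ratio change of at least 30% with cell ATP level not reduced by more than half and red fluorescence within 50% of control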
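Test system: HT1080 RFP-PRO-GFP cells; Benchmarks: DMSO and RFP-L50D-GFP cell wells; Timing: cells overnight before dosing, compound overnight, 37 °C, 5% CO2; Compound: one 20 µM compound dose with 1% DMSO; Read-out: GFP/RFP fluorescence ratio.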
CSN inh: CSN deneddylation inhibition. Q92905. Purified CSN, SCF-Nedd8-OG deneddylation, fluorescence polarization. inhibition, % at 12.5 µM. 360,000 tested, 0.38% active. AID 651999;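 active means pattern-corrected inhibition above about 35%, with an unprinted fluorescence ratio check between 0.5 and 1.5, limit read from the data, passing the limit was not always enough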;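 further: 0% = enzyme with substrate and 100% = substrate without enzyme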
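Test system: Human Csn5 produced in HEK293T cells | Compound: 12.5 µM single point | Times: 90 min, room temperature | Signal: Fluorescence polarization readout | Read-out basis: % inhibition of substrate cleavage by Csn5 | Controls: no-enzyme wells high, enzyme-with-substrate wells low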
Rpn11 inh: blocks the human proteasome subunit Rpn11. O00487. human 26S proteasome, Ub4-pepOG fluorescence polarization; 20S core pre-blocked with epoxomicin. inhibition, % at 20 µM. 360,000 tested, 0.59% active. AID 588493;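 active means inhibition at 20 µM, scaled to each plate's controls, above about 33%, limit read from the data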
DNMT1 block: inhibitors of human DNMT1. inhibition (reported as % activation of signal), % at 10 µM. 360,000 tested, 0.83% active. AID 588458. DNMT1 molecular beacon, Hinp1I cleavage, fluorescence; in the data active means inhibition above about 50%
Target sequence (P26358 504-1616 limits assumed): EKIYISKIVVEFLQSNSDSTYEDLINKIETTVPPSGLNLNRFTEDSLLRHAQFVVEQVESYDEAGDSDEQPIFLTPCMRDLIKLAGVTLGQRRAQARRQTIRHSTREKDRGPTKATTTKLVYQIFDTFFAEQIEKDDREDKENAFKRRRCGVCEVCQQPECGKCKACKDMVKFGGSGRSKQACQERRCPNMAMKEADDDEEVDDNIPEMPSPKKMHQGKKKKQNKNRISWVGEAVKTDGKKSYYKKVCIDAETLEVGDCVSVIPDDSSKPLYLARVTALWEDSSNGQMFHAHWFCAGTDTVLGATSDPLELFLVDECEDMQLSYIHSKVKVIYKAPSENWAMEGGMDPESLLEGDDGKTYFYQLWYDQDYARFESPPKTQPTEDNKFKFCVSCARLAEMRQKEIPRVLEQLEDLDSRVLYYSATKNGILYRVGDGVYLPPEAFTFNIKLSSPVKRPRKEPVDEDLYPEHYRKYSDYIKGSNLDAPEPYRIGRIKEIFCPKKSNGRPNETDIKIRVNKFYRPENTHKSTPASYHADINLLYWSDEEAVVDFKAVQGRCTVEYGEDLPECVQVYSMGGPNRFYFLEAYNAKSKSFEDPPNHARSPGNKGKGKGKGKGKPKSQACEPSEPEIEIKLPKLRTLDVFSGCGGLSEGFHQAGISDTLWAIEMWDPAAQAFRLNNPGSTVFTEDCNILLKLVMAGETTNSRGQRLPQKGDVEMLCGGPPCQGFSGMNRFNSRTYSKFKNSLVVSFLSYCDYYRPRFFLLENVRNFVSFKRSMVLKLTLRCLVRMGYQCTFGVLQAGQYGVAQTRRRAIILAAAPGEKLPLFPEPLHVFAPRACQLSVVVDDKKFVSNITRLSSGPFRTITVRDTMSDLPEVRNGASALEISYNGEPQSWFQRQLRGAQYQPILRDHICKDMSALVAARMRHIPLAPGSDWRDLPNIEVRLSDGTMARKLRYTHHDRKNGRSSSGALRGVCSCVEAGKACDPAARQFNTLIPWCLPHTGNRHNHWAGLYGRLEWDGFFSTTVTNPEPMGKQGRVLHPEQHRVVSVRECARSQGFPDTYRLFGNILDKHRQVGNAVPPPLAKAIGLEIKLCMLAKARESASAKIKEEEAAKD
DNMT1 confirm: confirmation of human DNMT1 inhibitors | DNMT1 molecular beacon HinP1I cleavage, fluorescence | 2,300 tested, 8% active | AID 602385 | inhibition, % at 10 µM | shares compounds with DNMT1 block;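 active means average inhibition of at least 30% in the single-concentration confirmation test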
DNMT1 interf: counter-screen for DNMT1 inhibitors: spectral interference. activation (fluorescence interference), % at 10 µM. shares compounds with DNMT1 block. DNMT1 molecular beacon spectral interference counterscreen, fluorescence 485/520. 2,300 tested, 1% active;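 active means activation of at least 30% at 10 µM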;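 further: DNMT1 catalytic domain with a HinP1I cleavage step and a FAM/dabcyl DNA beacon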
Numbers without * were called inactive.

What do the screens show for `CC(=O)Nc1ccc2c(c1)C(=O)N(c1ccc(C)cc1)C2=O`?
SUMO1-SIM PPI: -18.5; SKN-1 inh: 11.7; MT1-MMP act inh: -6.3; CSN inh: 7.4; Rpn11 inh: -0.9; DNMT1 block: -3.0

Results for NC(=O)c1ccc(NC(=O)COC(=O)c2cc3c(s2)CCC3)cc1 ?
SUMO1-SIM PPI: 10.9; SKN-1 inh: 11.8; MT1-MMP act inh: -1.2; CSN inh: 1.6; Rpn11 inh: -17.2; DNMT1 block: 79.5*; DNMT1 confirm: -0.3; DNMT1 interf: 0.9

Results for O=c1cc(CSc2nnc(-c3cccs3)n2Cc2ccccc2)nc2sc3ccccc3n12 ?
SUMO1-SIM PPI: 4.4; SKN-1 inh: 8.8; MT1-MMP act inh: -3.8; CSN inh: 1.2; Rpn11 inh: -11.4; DNMT1 block: 95.9*; DNMT1 confirm: 1.5; DNMT1 interf: 0.1

Results for O=C(c1ccccc1)c1ccc(O)c(O)c1O ?
SUMO1-SIM PPI: 20.1; SKN-1 inh: 11.2; MT1-MMP act inh: 0.0; CSN inh: 59.4; Rpn11 inh: 14.7; DNMT1 block: 77.8*; DNMT1 confirm: 7.2; DNMT1 interf: -2.6

Results for C=CC[C@@H](CC(=O)N[C@@H](CO)Cc1ccccc1)C(=O)N[C@H](COC(=O)[C@@H](CC=C)Cc1ccc(F)cc1)Cc1ccccc1 ?
SUMO1-SIM PPI: 4.3; SKN-1 inh: 7.5; MT1-MMP act inh: -0.1; CSN inh: -2.0; Rpn11 inh: 0.5; DNMT1 block: 61.7*; DNMT1 confirm: 0.3; DNMT1 interf: 1.4

How did COc1ccc(C2CC=C(C(C)=O)CN2S(=O)(=O)c2ccc(Cl)cc2)cc1 (stereo not drawn) do in these assays?
SUMO1-SIM PPI: 1.8; SKN-1 inh: -5.1; MT1-MMP act inh: 0.4; CSN inh: -5.6; Rpn11 inh: 4.4; DNMT1 block: -4.0

What do the screens show for `Nc1ncnc2c1ccn2[C@H]1CN(Cc2ccc3c(c2)OCO3)C[C@@H](COC(=O)c2ccccc2)O1`?
SUMO1-SIM PPI: -4.9; SKN-1 inh: 4.5; MT1-MMP act inh: 0.0; CSN inh: -3.0; Rpn11 inh: 0.8; DNMT1 block: -1.7

Results for CC(=O)Oc1c(Cl)cc(Cl)cc1/C=C/c1ccc2ccccc2n1 ?
SUMO1-SIM PPI: -1.9; SKN-1 inh: 12.5; MT1-MMP act inh: -264.8; CSN inh: 3.4; Rpn11 inh: 2.8; DNMT1 block: 1.4

Results for COC(=O)c1ccc(NC(=O)CCN2CCOCC2)cc1 ?
SUMO1-SIM PPI: -3.8; SKN-1 inh: -14.2; MT1-MMP act inh: -1.2; CSN inh: 0.4; Rpn11 inh: 0.8; DNMT1 block: 91.8*; DNMT1 confirm: 2.0; DNMT1 interf: 2.8

What do the screens show for `CC1(C)C[C@H](O)[C@]2(CO)[C@H](O)C[C@]3(C)C(=CCC4[C@@]5(C)CC[C@H](O)C(C)(C)C5CC[C@]43C)[C@@H]2C1` (stereo partly drawn)?
SUMO1-SIM PPI: 3.4; SKN-1 inh: -10.2; MT1-MMP act inh: -8.3; CSN inh: -1.3; Rpn11 inh: 3.8; DNMT1 block: 71.0*; DNMT1 confirm: 2.0; DNMT1 interf: -5.4

Results for COc1ccc(OC)c(NC(=O)Nc2nnc([C@H]3C[C@H](O)[C@@H](CO)O3)s2)c1 ?
SUMO1-SIM PPI: -0.7; SKN-1 inh: 19.2; MT1-MMP act inh: -3.5; CSN inh: 1.9; Rpn11 inh: -3.2; DNMT1 block: -0.4

Results for CCCc1cn(CC(C)n2c(=O)c3ccccc3n2Cc2cc(C(C)C)no2)nn1 (stereo not drawn) ?
SUMO1-SIM PPI: 0.9; SKN-1 inh: 3.9; MT1-MMP act inh: 7.9; CSN inh: -3.2

What do the screens show for `O=C1Nc2ccccc2-n2nnnc2C1N1CCN(c2ccc(C(F)(F)F)cn2)CC1` (stereo not drawn)?
SUMO1-SIM PPI: 3.0; SKN-1 inh: -6.4; MT1-MMP act inh: -1.4; CSN inh: 0.1

How did Cc1ccc(-c2nnc(Nc3cccc(O)c3)c3ccccc23)cc1S(=O)(=O)NCCO do in these assays?
SUMO1-SIM PPI: -4.9; SKN-1 inh: 5.9; MT1-MMP act inh: 0.7; CSN inh: 9.3; Rpn11 inh: 8.6; DNMT1 block: 89.8*; DNMT1 confirm: 6.9; DNMT1 interf: 4.0

What do the screens show for `O=C1COc2ccccc2C(c2nc3ccccc3[nH]2)N1C1CC1` (stereo not drawn)?
SUMO1-SIM PPI: -1.5; SKN-1 inh: 1.1; MT1-MMP act inh: 4.1; CSN inh: 2.1

How did COc1ccc(C(O)c2nc(-c3cccc(CO)c3)cs2)cc1 (stereo not drawn) do in these assays?
SUMO1-SIM PPI: -6.8; SKN-1 inh: -1.9; MT1-MMP act inh: 5.7; CSN inh: 3.6; Rpn11 inh: 0.2; DNMT1 block: -3.9

How did O=C1SC(SCc2ccccc2)=N/C1=C\c1ccco1 do in these assays?
SUMO1-SIM PPI: -7.2; SKN-1 inh: 13.8; MT1-MMP act inh: -3.3; CSN inh: 15.8; Rpn11 inh: 6.5; DNMT1 block: 14.7

How did COc1ccccc1-n1c(SCC(=O)NCc2ccc3c(c2)OCO3)nc2cc([N+](=O)[O-])ccc21 do in these assays?
SUMO1-SIM PPI: -3.5; SKN-1 inh: 9.0; MT1-MMP act inh: -2.9; CSN inh: 5.9; Rpn11 inh: 9.2; DNMT1 block: 89.8*; DNMT1 confirm: 7.6; DNMT1 interf: 6.9

Results for Cn1cc([C@]2(O)C(=O)Nc3ccc(F)cc32)c2ccccc21 ?
SUMO1-SIM PPI: -0.7; SKN-1 inh: 6.1; MT1-MMP act inh: 3.2; CSN inh: -2.6

Results for CC1(C)CC2(C)OC2C2(C1)N=NC(=Nc1ccccc1)O2 (stereo not drawn) ?
SUMO1-SIM PPI: -5.9; SKN-1 inh: 4.0; MT1-MMP act inh: 2.5; CSN inh: -3.4; Rpn11 inh: -3.8; DNMT1 block: 0.2

Results for Cc1ccc(NC(=O)CN2C(=O)N/C(=C/c3ccco3)C2=O)cc1 ?
SUMO1-SIM PPI: -3.6; SKN-1 inh: -18.0; MT1-MMP act inh: 2.2; CSN inh: 68.4; Rpn11 inh: 3.2; DNMT1 block: 85.2*; DNMT1 confirm: 2.2; DNMT1 interf: -2.1

Results for COc1ccc(/C=C2\SC(=O)N(CC(=O)Nc3ccc(O)cc3)C2=O)cc1OC ?
SUMO1-SIM PPI: -3.0; SKN-1 inh: 3.3; MT1-MMP act inh: 7.3; CSN inh: -2.3; Rpn11 inh: 1.1; DNMT1 block: -10.2
